Laboratory results from ChEMBL document CHEMBL3352483, “Synthesis, structure-activity relationships and biological evaluation of barbigerone analogues as anti-proliferative and anti-angiogenesis agents” (Bioorg Med Chem Lett, 2014).

Columns and labels:
B16 = assay: Antiproliferative activity against mouse B16 cells after 24 hrs by MTT assay; type: functional, cell-based; conditions: B16, 24 h
In short: (§1)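 MTT proliferation assay on HUVECs and on HepG2, A375, U251, B16 and HCT116 cells. Results reported as IC50.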

HUVEC [1] = assay: Antiproliferative activity against HUVEC after 24 hrs by MTT assay; type: functional, cell-based; conditions: Homo sapiens; in short: as §1
Danio rerio = species: Danio rerio; assay: Antiangiogenic activity in Flk-1-GFP transgenic zebrafish embryo after 24 hrs; type: functional, organism-based
In short: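 Zebrafish embryos exposed to compound at 1.25 or 2.5 μM, or to vehicle, for 24 h. Read-out is formation of the subintestinal vessel (SIV) basket-like structure, compared with vehicle-treated embryos.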

HUVEC [2] = assay: Antimigratory activity in HUVEC assessed as migration into wound area at 0.5 uM after 24 hrs relative to vehicle treated control; type: functional, Homo sapiens
In short: (§2)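 Wound-healing assay. HUVEC monolayers scratched with a pipette, then treated with vehicle or the indicated compound concentrations. Photographs taken at 0 h and 24 h at 50×, and migration rate into the wound calculated. Mean ± SD from three independent experiments.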

[3] = Antiproliferative activity against human HCT116 cells after 24 hrs by MTT assay; type: functional, cell-based; conditions: HCT-116, 24 h; in short: as §1
HepG2 = assay: Antiproliferative activity against human HepG2 cells after 24 hrs by MTT assay; type: functional, cell-based; conditions: HepG2, 24 h; in short: as §1
HUVEC [4] = assay: Antiangiogenic activity against HUVEC assessed as inhibition of capillary-like tube formation at 1 uM after 8 hrs by Matrigel assay relative to control; type: functional; conditions: Homo sapiens
In short: (§3)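 HUVECs (1 × 10^4 cells) suspended in EBM-2 with vehicle or compound at 1.0 or 5.0 μM and plated on Matrigel. Incubated 8 h at 37 °C. Capillary networks photographed at 100× and quantified. Inhibition of tube-like structure formation expressed relative to vehicle group.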

U-251 = assay: Antiproliferative activity against human U251 cells after 24 hrs by MTT assay; type: functional, cell-based; conditions: U-251, 24 h; in short: as §1
HUVEC [5] = assay: Antimigratory activity in HUVEC assessed as migration into wound area at 1 uM after 24 hrs relative to vehicle treated control; type: functional, Homo sapiens; in short: as §2
A-375 = assay: Antiproliferative activity against human A375 cells after 24 hrs by MTT assay; type: functional, cell-based; conditions: A-375, 24 h; in short: as §1
HUVEC [6] = assay: Antiangiogenic activity against HUVEC assessed as inhibition of capillary-like tube formation at 5 uM after 8 hrs by Matrigel assay relative to control; type: functional; conditions: Homo sapiens; in short: as §3

IC50 (B16) [µM]	IC50 (HepG2) [µM]	IC50 (U-251) [µM]	IC50 (A-375) [µM]	Structure (SMILES)	IC50 (HUVEC [1]) [µM]	inhibition (Danio rerio)	Activity (HUVEC [2]) [%]	IC50 [3] [µM]	inhibition at 1 µM (HUVEC [4]) [%]	Activity (HUVEC [5]) [%]	inhibition at 5 µM (HUVEC [6]) [%]
1.09	0.28	3.5	1.58	COc1cc(OC)c(-c2coc3cc(OCC=C(C)C)ccc3c2=O)cc1OC	3.8	Dose-dependent effect	35.36	0.68	78.2	8.45	88.3
1.23	1.77	4.1	1.85	COc1cc(OC)c(-c2coc3c4c(ccc3c2=O)OC(C)(C)C=C4)cc1OC	7.45	Dose-dependent effect	74.26	2.36	23.7	1.65	65.4
> 10	> 10	> 10	> 10	COc1ccc(-c2coc3c4c(ccc3c2=O)OC(C)(C)C=C4)cc1OC	> 10			> 10			
1.91	> 10	5.85	7.25	CC1(C)C=Cc2c(ccc3c(=O)c(-c4ccc(C(F)(F)F)cc4)coc23)O1	> 10			7			
